Compound activity as filed in PubChem.
ABCG2 inh: human ABCG2 inhibition, ABCB1 as counter-screen; Q9UNQ0; IgMXP3 cells, JC-1 efflux, flow cytometry; inhibition, % at 6.6 µM; hit rate 0.1% among 190,000;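 active = inhibition above 80%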;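 note: 0% = DMSO and 100% = nicardipine control wells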
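System: two drug-resistant human cell lines, ABCG2 and ABCB1; controls: nicardipine high and DMSO low controls; times: 10 min exposure at 25 °C with rotation, no wash; detection: flow cytometry of retained JC-1 fluorescence; read-out basis: percent efflux inhibition, scaled nicardipine 100% to DMSO 0%; doses: one concentration, 6.6 µM final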
ROMK mod: human ROMK K+ channel modulation, primary screen; P48048; Tet-inducible ROMK, thallium flux fluorescence; actives lie on both sides; B-score at 10 µM; hit rate 2% among 130,000; AID 1918;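 active = signal ratio slope over the read window, or its plate-corrected B-score, at least 3 SD from the plate mean, either direction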;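 note: B-score of the F/F0 ratio slope over 7 to 12 s after thallium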
zfTRPN1 agonist: activates the zebrafish TRPN1 channel | HEK293 zebrafish TRPN1-YFP, Fluo-8 calcium fluorescence; 100% = response to 87 µM carbachol | activation, % at 3 µM | hit rate 0.18% among 220,000;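 active = activation above its plate's cutoff, the mean activation of test wells on that plate plus 3 SD, cut at about 19% in these data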;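 note: 0% = DMSO alone and 100% = 87 µM carbachol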
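Material: zebrafish TRPN1-YFP in HEK293 cells. Doses: one dose of 3 µM, 0.3% DMSO. Incubation: dye 1 h 37 °C plus 30 min RT. Measured by: intracellular calcium fluorescence with Fluo-8.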
ABCB1 block: human ABCB1 inhibition, ABCG2 as counter-screen | hit rate 0.067% among 190,000 | CCRF-Adr cells, JC-1 efflux, flow cytometry | inhibition, % at 6.6 µM | AID 1326 | P08183; in the data active = inhibition above about 40%;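 note: 0% = vehicle and 100% = reference inhibitor; higher value means more JC-1 retained so stronger ABCB1 efflux block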
TRPML3 agonist: human mucolipin-3 channel agonism; activation, % at 3 µM; AID 1448; hit rate 0.29% among 220,000; Q8TDD5; HEK293 TRPML3-YFP, Fluo-8 calcium fluorescence; 100% = the carbachol control signal;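 active = activation above its plate's cutoff, the mean activation of the plate's test wells plus 3 SD, cut at about 12% in these data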;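 note: 0% = DMSO only wells and 100% = carbachol wells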
Target sequence (Q8TDD5 whole entry, looked up): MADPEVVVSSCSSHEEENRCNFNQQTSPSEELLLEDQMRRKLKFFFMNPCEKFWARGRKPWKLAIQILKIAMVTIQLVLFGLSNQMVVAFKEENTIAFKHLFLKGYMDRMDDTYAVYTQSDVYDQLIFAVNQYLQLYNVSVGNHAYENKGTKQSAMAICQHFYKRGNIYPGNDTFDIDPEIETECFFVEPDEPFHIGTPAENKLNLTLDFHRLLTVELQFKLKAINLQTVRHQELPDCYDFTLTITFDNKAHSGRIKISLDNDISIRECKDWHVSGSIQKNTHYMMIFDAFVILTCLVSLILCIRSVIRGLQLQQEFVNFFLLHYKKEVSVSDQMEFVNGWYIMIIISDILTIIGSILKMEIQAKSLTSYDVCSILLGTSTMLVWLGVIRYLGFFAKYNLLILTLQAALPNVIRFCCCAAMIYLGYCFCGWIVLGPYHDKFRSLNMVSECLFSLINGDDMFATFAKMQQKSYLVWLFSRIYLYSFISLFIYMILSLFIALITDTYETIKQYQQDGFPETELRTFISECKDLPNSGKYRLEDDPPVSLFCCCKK
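system = HEK293 cells stably carrying human TRPML3-YFP | doses = one concentration, 3 µM nominal, 0.3% DMSO | timing = dye loading 1 h 37 °C then 30 min ambient, 125 s read | detection = Fluo-8 calcium dye fluorescence, ex 470-495, em 515-575 nm | benchmarks = high control carbachol 87 µM, low control DMSO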
Calb biofilm kill: mixture kills Candida albicans biofilm cells; inhibition, % at 7.6 µM; hit rate 0.02% among 120,000; C. albicans biofilm persisters + clotrimazole, fluorescence viability; primary screen in compound mixtures of four per well;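 note: compounds exposed to preformed 24 h biofilms for 48 h; 0% = untreated biofilm control and 100% = clotrimazole plus chlorhexidine kill blank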
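Assay system: C. albicans biofilms / Medium: RPMI/MOPS medium, pH 7.0 / Schedule: biofilm formation 24 h, compound exposure 48 h, 37 °C / Measured by: Alamar Blue fluorescence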
ROMK hit retest: retested hit modulating human ROMK potassium channel | shares compounds with ROMK mod | ROMK thallium flux, fluorescence ratio; active compounds read low | normalized thallium flux (F/F0 slope) at 10 µM | hit rate 54% among 3,000;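 active = Flux at 10 µM at least 3 SD below or above vehicle control mean in one or both replicates; inconclusive = no clear call, values can overlap the other calls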
Starred values were filed as active, the others as inactive; ? = inconclusive; / = not tested or not shown. Shown is part of a subset that was picked to be rich in hits.

SMILES | ABCG2 inh | ROMK mod | zfTRPN1 agonist | ABCB1 block | TRPML3 agonist | Calb biofilm kill | ROMK hit retest
Cc1cc(/C=C2\SC(=Nc3ccc(F)cc3)NC2=O)c(C)n1-c1ccc(S(N)(=O)=O)cc1 | -1 | 3.3* | 0 | 0 | 1 | / | 0.085
CC(=O)Nc1ccc2nc3c(=O)n(C)c(=O)n(C)c3nc2c1 | / | / | 0 | / | 1 | 18 | /
CC(C)(C)NC(=O)CN(C(=O)CSc1nnc(COc2ccccc2)o1)c1cccc(F)c1 | 1 | -2.7* | 5 | 0 | 0 | / | ?
CCN1CCN(CCCNC(=O)c2ccc(/C=C3/Sc4ccccc4N(Cc4ccccc4F)C3=O)cc2)CC1 | 4 | -3.3* | 3 | 6 | 1 | 16 | 0.077
CCCCOC(=O)Nc1ccc(C(=O)OC)cc1 | 6 | / | 1 | 1 | -1 | / | /
CN(c1ccccc1)S(=O)(=O)c1cccc(NC(=O)COC(=O)C2CCCCC2)c1 | / | / | -1 | / | 0 | 18 | /
CN(CCCNC(=O)CSc1cc(=O)n(C)c2ccc(Cl)cc12)Cc1ccccc1 | 14 | / | -1 | 1 | 1 | 9 | /
COCCCNC(=O)CN1C(=O)c2ccccc2C1=O | 0 | -0.0079 | 1 | 0 | 1 | / | /
O=C(COc1ccc(Br)cc1CNC1CCCCC1)NCCc1ccccc1 | 0 | -5.2* | 1 | 1 | 2 | 5 | 0.048*
Cc1cnc(NC(=O)c2c(-c3ccccc3)noc2C)s1 | / | / | 1 | / | 0 | 18 | /
CCCCN1C(=O)/C(=C/C=C2\N(C)c3ccccc3C2(C)C)SC1=S | 36 | -4.4* | 3 | 32 | 2 | / | 0.039*
O=C(COC(=O)CCC(=O)c1cccs1)NC1CC1 | 1 | / | 1 | 1 | 1 | 13 | /
COc1ccccc1CNCC(O)Cn1c2ccccc2c2ccccc21 (centres undefined) | 1 | -3.2* | 1 | 3 | 1 | 13 | 0.061*
COCC1CCCCN1Cc1cn(-c2ccccc2)nc1-c1ccc2c(c1)OCO2 (centres undefined) | 0 | -3.4* | 0 | 0 | 0 | -8 | 0.065*
CCOc1cccc2c1OC(c1cc(OC)c(OC)c(OC)c1)N1N=C(c3ccc(C)o3)CC21 (centres undefined) | 1 | / | -1 | 0 | 0 | 11 | /
CCOc1ccccc1NC(=O)C(OC(=O)c1ccc(O)cc1)c1ccccc1 (centres undefined) | 23 | / | 0 | 1 | 0 | 16 | /
CCOC(=O)c1cnc2ccc(OCC)cc2c1NCc1cccnc1 | 3 | 3.7* | -3 | 6 | 0 | -13 | 0.089
CCOc1cc(Br)c(/C=C2/C(=O)N(C)C(=S)N2CC(=O)OC)cc1OC | 4 | -2.6* | 0 | -1 | 0 | 11 | 0.075
Cc1[nH]n(-c2ccc(Br)cc2)c(=O)c1C=Nc1ccc(S(=O)(=O)Nc2nccs2)cc1 | -2 | / | 0 | -1 | 1 | 10 | 0.086
C/C(CC(=O)Nc1cccc(Cl)c1Cl)=N\NC(=O)c1ccccc1C | 2 | / | -1 | -1 | 0 | -1 | /
Cc1cc(C)c(Nc2ncnc(N)n2)c(C)c1 | / | / | 1 | / | 0 | 11 | /
CCOc1ccc(-c2nc(CSCC(=O)N3CCN(c4cccc(OC)c4)CC3)c(C)o2)cc1 | 19 | / | 5 | 13 | 2 | / | 0.067*
Cc1ccc(/C=[N+](\[O-])c2ccc(N(C)C)cc2)c2nsnc12 | 10 | / | 7 | 1 | 3 | 7 | 0.047*
Cc1ccc(C)c(N2CCN(C(=O)CN3C(=S)NC(C)(C)CC3C)CC2)c1 (centres undefined) | 1 | 0.63 | 0 | 1 | 1 | 5 | /
Cc1noc(NS(=O)(=O)c2ccc(N/C=C\C(=O)c3ccc(F)cc3)cc2)c1C | 2 | 3.9* | 1 | -1 | 1 | 12 | 0.083
SMILES | ABCG2 inh | ROMK mod | zfTRPN1 agonist | ABCB1 block | TRPML3 agonist | Calb biofilm kill | ROMK hit retest
Cc1ccc2c(N)c(C#N)sc2n1 | 6 | 3.4* | -1 | 0 | 0 | / | 0.081
Cc1ccc2nc(Cl)c(/C=N/Nc3ccc(C(=O)O)cc3)cc2c1 | / | -0.38 | 0 | / | 0 | 3 | /
Cc1cccc(NC(=O)CSc2nnc(CSc3nc(C)cc(C)n3)o2)c1 | 3 | / | 2 | 1 | 1 | / | /
CC(=O)OCc1c(C)cc(C)c(/C=C(/C#N)C(N)=O)c1C | 0 | 0.31 | 0 | 0 | 1 | 14 | /
CN(Cc1ccccc1)C(=O)CSc1nc2cc(C(=O)N3CCC(C(N)=O)CC3)ccc2c(=O)n1-c1ccccc1 | / | / | 0 | / | 1 | 17 | /
O=C(O)Cc1ccc(-n2cccc2)cc1 | 2 | -0.049 | 1 | 1 | 1 | 7 | /
Cc1ccc(NNC(=O)c2ccno2)c(C)c1 | / | / | 0 | / | 1 | 16 | /
CC(=O)Nc1ccc(S(=O)(=O)NCCC(=O)NCCc2ccc(F)cc2)cc1 | 9 | / | -1 | 2 | 0 | / | 0.081
Cc1ccc(S(=O)(=O)N2CCC(=O)N(C(COCc3ccc(Cl)c(Cl)c3)Cc3ccccc3)CC2)cc1 (centres undefined) | 10 | -4.7* | -1 | 2 | 0 | 15 | 0.061*
S=C(c1ccc(-c2ccc(Br)cc2)o1)N1CCOCC1 | / | 2.4* | -2 | / | 0 | 8 | 0.078
Cn1cc(CN2CCN(c3ccccc3)CC2)c2ccccc21 | 0 | -5.2* | 1 | 2 | 0 | / | 0.056*
O=S1(=O)N=C2CCCCCN2C(c2ccc(Br)cc2)N1 (centres undefined) | -1 | -0.9 | 2 | 0 | 1 | 8 | /
COCCNC(=O)/C(C#N)=C1\N=C(N)c2ccccc21 | 50 | / | 3 | 2 | 1 | 15 | /
CCN(CC)S(=O)(=O)c1cc(C)ccc1NC(=S)Nc1cccnc1 | -1 | -0.022 | 3 | 0 | 1 | 16 | /
CCN(CC(=O)Nc1c(F)cccc1F)C(=O)CCc1ccc(OC)cc1 | 1 | 0.27 | 0 | 1 | 0 | 14 | /
O=C(N1CCN(c2ccccn2)CC1)C(Cl)(Cl)Cl | 7 | -0.47 | 0 | 1 | 0 | 15 | /
O=C(NCc1cccnc1)/C(=C/c1ccc(-c2cccc(Cl)c2)o1)S(=O)(=O)c1ccccc1 | 3 | -5.3* | 1 | 2 | 0 | / | 0.051*
CCCS(=O)(=O)N1CCN=C1SCc1cccnc1 | -1 | 0.12 | 0 | 0 | 1 | 0 | /
Cc1ccc(N/C=C(\C#N)S(=O)(=O)c2ccccc2)cc1 | 5 | 2.5* | -1 | 0 | 0 | 1 | 0.078
O=C(COCC(=O)N1CCOCC1)N1CCOCC1 | 0 | / | 2 | 1 | 1 | 4 | /
O=C(CCS(=O)(=O)c1ccccc1)Nc1nccs1 | 0 | / | -1 | 1 | 0 | / | /
CCCC(c1nnnn1Cc1ccc(F)cc1)N1CCN(C)CC1 (centres undefined) | 2 | 1 | 0 | 1 | 1 | 17 | /
COc1ccc(NC(=O)c2c(NC(=O)CCC(=O)O)sc(-c3ccccc3)c2C)cc1 | -1 | / | -1 | 0 | 0 | 13 | 0.08
